This is an account of results in ChEMBL document CHEMBL6153064, “Structure-based discovery of novel diarylpyrimidines as potent and selective Non-Nucleoside reverse transcriptase inhibitors: From CH(CN)-Biphenyl-Diarylpyrimidines to CNNH2-Biphenyl-Diarylpyrimidines” (Eur J Med Chem, 2025).

Data set [1] concerns Human immunodeficiency virus 1. The data set can be described thus: Antiviral activity against wild type HIV-1 IIIB infected in human MT4 cells […]. The class given is functional, organism-based. Particulars: Human immunodeficiency virus 1, IIIB.
A short description of data set [2]: Selectivity index, ratio of CC50 for cytotoxicity against human MT4 cells to EC50 for antiviral activity against wild type HIV-1 IIIB infected in human MT4 cells. The class given is toxicity, cell-based. Particulars: read-out: Ratio CC50/EC50. The method, boiled down:
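Selectivity index calculated as CC50/EC50 ratio, both values from MTT viability readout in MT-4 cells, antiviral arm using wild-type HIV-1 IIIB.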

Data set [3] in a line: Cytotoxicity against human MT4 cells by MTT assay. In kind it is toxicity, cell-based.
Data set [4] concerns Human immunodeficiency virus 1. The data set can be described thus: Antiviral activity against HIV-1 harboring L100I mutant infected in human MT4 cells […]. In kind it is functional, organism-based. Conditions: Human immunodeficiency virus 1, MT4.
In data set [5] the test system is Human immunodeficiency virus 1. The data set can be described thus: Antiviral activity against HIV-1 harboring Y188L mutant infected in human MT4 cells assessed as inhibition of virus-induced cytopathic effect by MTT assay. Conditions: Human immunodeficiency virus 1, MT4.
Data set [6] has as its system Human immunodeficiency virus 1. The data set can be described thus: Antiviral activity against HIV-1 harboring Y181C mutant infected in human MT4 cells […]. The class given is functional, organism-based. Conditions: Human immunodeficiency virus 1, MT4.
For data set [7], the system named is Human immunodeficiency virus 1. Kind of data set: Antiviral activity against HIV-1 harboring K103N mutant infected in human MT4 cells […]. The class given is functional, organism-based. Conditions: Human immunodeficiency virus 1, MT4.
Data set [8] concerns Human immunodeficiency virus 1. The data set can be described thus: Antiviral activity against HIV-1 harboring E138K mutant infected in human MT4 cells […]. The class given is functional, organism-based. Particulars: Human immunodeficiency virus 1, MT4.

Some results are limits rather than exact numbers.

In general, EC50 refers to the concentration at which the effect is half-maximal. Broadly, the CC50 is the concentration giving 50% cytotoxicity. `CCNC(c1ccnc(Nc2ccc(C#N)cc2)n1)c1ccc(-c2ccc(C#N)cc2)cc1OC(F)(F)F` (centres undefined) had an EC50 in data set [1] of 505 nM. In addition, the selectivity ratio in data set [2] came to 43. The CC50 in data set [3] was 21000 nM.
As to `N#CCCNC(c1ccnc(Nc2ccc(C#N)cc2)n1)c1ccc(-c2ccc(C#N)cc2)cc1Cl` (centres undefined), in data set [1], the response was half-maximal at 71 nM (EC50). Also, the selectivity ratio in data set [2] is greater than 3600. In data set [3], this compound returned a CC50 greater than 255000 nM.
The compound `COc1cc(-c2ccc(C#N)cc2)ccc1C(NC1CC1)c1ccnc(Nc2ccc(C#N)cc2)n1` (centres undefined) registered an EC50 in data set [1] of 72 nM. The selectivity ratio in data set [2] stood at 1680. Moreover, the midpoint of cytotoxicity in data set [3], the CC50, lay at 123000 nM.
The matching figures for `CCNC(c1ccnc(Nc2ccc(C#N)cc2)n1)c1ccc(-c2ccc(C#N)cc2)cc1C` (centres undefined): 63 nM, 188 and 12000 nM.
The matching figures for `N#Cc1ccc(Nc2nccc(C(NC3CC3)c3ccc(-c4ccc(C#N)cc4)cc3F)n2)cc1` (centres undefined): 630 nM, greater than 431 and greater than 271000 nM.
As to `CCCNC(c1ccnc(Nc2ccc(C#N)cc2)n1)c1ccc(-c2ccc(C#N)cc2)cc1F` (centres undefined), it took 259 nM to reach a half-maximal effect in data set [1] (EC50). Moreover, the selectivity ratio in data set [2] is greater than 1060. This compound also displayed a CC50 in data set [3] greater than 270000 nM.
On to `N#Cc1ccc(Nc2nccc(C(NC3CC3)c3ccc(-c4ccc(C#N)cc4)cc3OC(F)(F)F)n2)cc1` (centres undefined), for which, in data set [1], the EC50 was 589 nM. For the same compound, the selectivity ratio in data set [2] worked out at 125. Moreover, in data set [3], the midpoint of cytotoxicity, the CC50, lay at 73000 nM.
The matching figures for `CCCNC(c1ccnc(Nc2ccc(C#N)cc2)n1)c1ccc(-c2ccc(C#N)cc2)cc1OC` (centres undefined): 131 nM, 110 and 14000 nM.
The matching figures for `N#Cc1ccc(Nc2nccc(C(NCCCO)c3ccc(-c4ccc(C#N)cc4)cc3Cl)n2)cc1` (centres undefined): 67 nM, 345 and 23000 nM.
Regarding `N#Cc1ccc(Nc2nccc(C(NC3CC3)c3ccc(-c4ccc(C#N)cc4)cc3Cl)n2)cc1` (centres undefined), a half-maximal effect in data set [1] (EC50) was put at 147 nM. In data set [2], the selectivity ratio is greater than 1800. The same compound gave a CC50 in data set [3] greater than 262000 nM.
The matching figures for `N#Cc1ccc(Nc2nccc(C(NCCF)c3ccc(-c4ccc(C#N)cc4)cc3Cl)n2)cc1` (centres undefined): 77 nM, greater than 3370 and greater than 259000 nM.
For `CC(C)NC(c1ccnc(Nc2ccc(C#N)cc2)n1)c1ccc(-c2ccc(C#N)cc2)cc1F` (centres undefined), in that order: 649 nM, 70 and 45000 nM.
Take `Cc1ccnc2c1NC(=O)c1cccnc1N2C1CC1` [NEVIRAPINE]: the EC50 in data set [4] was 2060 nM; in data set [5], greater than 15000 nM.
Compound `N#Cc1ccc(Nc2nccc(C(NCC(F)(F)F)c3ccc(-c4ccc(C#N)cc4)cc3Cl)n2)cc1` (centres undefined) displayed an EC50 in data set [1] of 231 nM. Further, in data set [2], the selectivity ratio was greater than 1070. In data set [3], this compound gave a CC50 greater than 241000 nM.
Turning to `COc1cc(-c2ccc(C#N)cc2)ccc1C(NC(C)C)c1ccnc(Nc2ccc(C#N)cc2)n1` (centres undefined), the EC50 in data set [1] was found to be 211 nM. The selectivity ratio in data set [2] was 94. In addition, the midpoint of cytotoxicity in data set [3], the CC50, lay at 20000 nM.
In data set [1], `CC(C)NC(c1ccnc(Nc2ccc(C#N)cc2)n1)c1ccc(-c2ccc(C#N)cc2)cc1OC(F)(F)F` (centres undefined) showed an EC50 of 927 nM. Moreover, the selectivity ratio in data set [2] was found to be 24. The 50% cytotoxic concentration (CC50) in data set [3] was determined as 23000 nM.
For `CCCNC(c1ccnc(Nc2ccc(C#N)cc2)n1)c1ccc(-c2ccc(C#N)cc2)cc1C(F)(F)F` (centres undefined), in that order: 1010 nM, 87 and 90000 nM.
In data set [1], `N#Cc1ccc(Nc2nccc(C(NCCO)c3ccc(-c4ccc(C#N)cc4)cc3Cl)n2)cc1` (centres undefined) registered an EC50 of 92 nM. The selectivity ratio in data set [2] was determined as 238. Moreover, the midpoint of cytotoxicity in data set [3], the CC50, lay at 22000 nM.
For `CCCNC(c1ccnc(Nc2ccc(C#N)cc2)n1)c1ccc(-c2ccc(C#N)cc2)cc1Cl` (centres undefined), in that order: 184 nM, greater than 1420 and greater than 261000 nM.
As for `CC(C)NC(c1ccnc(Nc2ccc(C#N)cc2)n1)c1ccc(-c2ccc(C#N)cc2)cc1Cl` (centres undefined), the EC50 in data set [1] amounted to 230 nM. In addition, the selectivity ratio in data set [2] was 130. Moreover, the CC50 in data set [3] came to 30000 nM.
For `CCNC(c1ccnc(Nc2ccc(C#N)cc2)n1)c1ccc(-c2ccc(C#N)cc2)cc1F` (centres undefined), in that order: 357 nM, 87 and 31000 nM.
For the compound `O=C1Nc2ccc(Cl)cc2[C@@](C#CC2CC2)(C(F)(F)F)O1` [EFAVIRENZ], the EC50 in data set [6] was 8 nM. Further, the CC50 in data set [3] was greater than 6300 nM.
`Cc1cc(-c2ccc(C#N)cc2)ccc1C(NC(C)C)c1ccnc(Nc2ccc(C#N)cc2)n1` (centres undefined) showed an EC50 in data set [1] of 166 nM. In addition, the selectivity ratio in data set [2] was determined as 495. Further, in data set [3], the CC50 was determined as 82000 nM.
For `N#Cc1ccc(Nc2nccc(C(NC3CC3)c3ccc(-c4ccc(C#N)cc4)cc3C(F)(F)F)n2)cc1` (centres undefined), in that order: 294 nM, 250 and 75000 nM.
The matching figures for `CCNC(c1ccnc(Nc2ccc(C#N)cc2)n1)c1ccc(-c2ccc(C#N)cc2)cc1Cl` (centres undefined): 99 nM, 187 and 19000 nM.
The matching figures for `CCCNC(c1ccnc(Nc2ccc(C#N)cc2)n1)c1ccc(-c2ccc(C#N)cc2)cc1C` (centres undefined): 146 nM, greater than 1870 and greater than 273000 nM.
With `CCCNC(c1ccnc(Nc2ccc(C#N)cc2)n1)c1ccc(-c2ccc(C#N)cc2)cc1OC(F)(F)F` (centres undefined), the response in data set [1] was half-maximal at 662 nM (EC50). Besides, the selectivity ratio in data set [2] is 40. Further, half-maximal cytotoxicity in data set [3] (CC50) was put at 27000 nM.
The matching figures for `CC(C)NC(c1ccnc(Nc2ccc(C#N)cc2)n1)c1ccc(-c2ccc(C#N)cc2)cc1C(F)(F)F` (centres undefined): 1190 nM, 25 and 29000 nM.
Compound `CCNC(c1ccnc(Nc2ccc(C#N)cc2)n1)c1ccc(-c2ccc(C#N)cc2)cc1C(F)(F)F` (centres undefined) registered an EC50 in data set [1] of 153 nM. Further, the selectivity ratio in data set [2] was found to be 146. For the same compound, in data set [3], the CC50 came to 22000 nM.
Turning to `N#Cc1ccc(Nc2nccc(C(C#N)c3ccc(-c4ccc(C#N)cc4)cc3F)n2)cc1` (centres undefined), the EC50 in data set [4] was found to be 1210 nM; in data set [6], 870 nM; in data set [7], 900 nM; in data set [8], 170 nM; in data set [5], 9810 nM. The selectivity ratio in data set [2] worked out at 1360. This compound yielded a CC50 in data set [3] of 36000 nM.
For the compound `N#Cc1ccc(Nc2nccc(C(NCCCl)c3ccc(-c4ccc(C#N)cc4)cc3Cl)n2)cc1` (centres undefined), a half-maximal effect in data set [1] (EC50) was put at 42 nM. The selectivity ratio in data set [2] was 5890. The CC50 in data set [3] is 243000 nM.
The matching figures for `Cc1cc(-c2ccc(C#N)cc2)ccc1C(NC1CC1)c1ccnc(Nc2ccc(C#N)cc2)n1` (centres undefined): 156 nM, greater than 1760 and greater than 274000 nM.
Regarding `N#Cc1ccc(Nc2nccc(C(NCCCCl)c3ccc(-c4ccc(C#N)cc4)cc3Cl)n2)cc1` (centres undefined), the EC50 in data set [1] stood at 195 nM. In addition, in data set [2], the selectivity ratio was greater than 1260. Further, the CC50 in data set [3] is greater than 244000 nM.
`CCNC(c1ccnc(Nc2ccc(C#N)cc2)n1)c1ccc(-c2ccc(C#N)cc2)cc1OC` (centres undefined): the EC50 in data set [1] was 326 nM. Moreover, the selectivity ratio in data set [2] stood at 60. In data set [3], this compound yielded a CC50 of 20000 nM.
